Assay outcomes: PubChem, Broad Institute
CAL PDZ FP-1 – CAL PDZ (human) peptide binding inhibition; 300,000 compounds, 0.92% hits; Q9HD26; purified CAL PDZ, TMR-peptide fluorescence polarization, 1 h; AID 602252; inhibition, % at 24.9 µM;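 active means mean inhibition of at least 30% with at least half of replicates also reaching 30%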;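 further: 0% = DMSO neutral control and 100% = excess unlabeled competitor peptide PRC23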
Dyrk1A ADPGlo – blocks rat Dyrk1A kinase activity; inhibition, % at 12.5 µM; ADP-Glo luminescence, NFATc1 peptide; Q63470; AID 504441; 310,000 compounds, 0.43% hits; in the data active means inhibition above about 50%;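 further: plate controls were vehicle with enzyme for no effect and no enzyme for full effect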
CAL PDZ FP-2 – human CAL PDZ-peptide interaction inhibition; 330,000 compounds, 0.02% hits; Q9HD26; AID 504414; purified CAL PDZ, TMR-peptide fluorescence polarization, 1 h; inhibition, % at 20 µM;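 active means highest replicate inhibition of at least 40%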;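 further: plate controls were DMSO neutral control wells for no effect and unlabeled competitor peptide control wells for full effect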
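material = purified tagged CAL PDZ domain construct (CerCALP) | buffer or medium = sodium phosphate/NaCl buffer pH 7.4 with TCEP, IgG, Thesit | reagent = TMR-labelled reporter peptide T*-PRC34 bound in PDZ groove | incubation = 1 h room-temperature incubation prior to read | measured by = fluorescence polarization (mP) | evaluation = percent inhibition from loss of millipolarization | control set = unlabelled peptide and DMSO controls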
ARNT-TACC3 inh – disruptors of human ARNT/TACC3 interaction | AlphaScreen His-ARNT PAS-B/GST-TACC3 binding, luminescence; TACC3 fragment carries E629A point mutation | inhibition, % at 9.99 µM | Q9Y6A5 | AID 623870 | 390,000 compounds, 0.66% hits;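 active means mean inhibition of replicates at least 50% and at least half of replicates each reaching 50%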;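 further: 0% = complete ARNT plus TACC3 wells and 100% = ARNT alone without TACC3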
* = called active by the depositor; . = no result given; + = active, no number. Sampled rows, rich in hits. Any-hit rate of the full collection: about 1.4%.

SMILES	CAL PDZ FP-1	Dyrk1A ADPGlo	CAL PDZ FP-2	ARNT-TACC3 inh
CCOC(=O)N1CCc2[nH]c3ccc(C)cc3c2C1	-2.4	6.6	-1.5	-4.7
CC(=O)N(C1=C(N)C(=O)c2ccccc2C1=O)c1ccccc1	-1.7	-3.6	1.3	12.1*
COc1cccc(-c2ccnc3[nH]n(-c4ccccc4)c(=O)c23)c1	67.1*	-4.6	-1.3	-7.1
Cc1nnc(SCC(=O)N2CCCC(C(=O)c3ccc(Cl)cc3)C2)o1 (configuration not stated)	38.5*	2.0	.	-3.9
CCC(c1nnc(SCC(=O)NC23CC4CC(CC(C4)C2)C3)o1)N(C)C (configuration not stated)	0.9	-4.1	.	-1.9
CC(NC(=O)C12CC3CC(C1)CC(n1cncn1)(C3)C2)C12CC3CC(CC(C3)C1)C2 (configuration not stated)	56.9*	-0.5	-0.4	-3.0
O=C(CN(Cc1ccco1)C(=O)c1cccc(F)c1)Nc1ccccc1C(F)(F)F	.	7.2	-0.7	.
CC(C(=O)NC(C)(C)C)N(C(=O)CS(=O)CC(=O)Nc1ccc(F)cc1)c1ccccc1F (configuration not stated)	33.2*	0.8	1.4	5.1
Cc1noc(C)c1NC(=O)N[C@H]1C=C[C@H](CC(=O)Nc2ccccc2)O[C@H]1CO	.	.	.	-1.2
CCc1ccc(NC(=O)CSc2ccc(-c3ccccn3)nn2)cc1	-2.6	-0.4	-2.6	50.7*
COc1ccc(-c2csc3nc[nH]c(=O)c23)cc1OC	-7.0	-2.6	.	10.4
CCNC(=O)Nc1ccc2c(c1)C(=O)N(C)[C@@H]1CC[C@H](CC(=O)NCc3ccc(F)cc3)O[C@H]1CO2	.	.	.	-8.9
O=C(NN=Cc1c(O)ccc2ccccc12)C1CC1	-2.5	-5.6	-0.9	-6.3
C=CCC(C#Cc1ccccc1)N(C)C (configuration not stated)	86.6*	1.9	-1.2	2.7
CN1CCC(=O)N(CCOc2ccccc2)CC1	-1.9	-0.4	0.3	59.6*
O=C(CSc1cccc2cccnc12)Nc1cccc(S(=O)(=O)N2CCOCC2)c1	.	-4.8	-1.5	25.6*
Cc1nnc(Nc2ccc(F)cc2)c2ccccc12	-15.7	1.2	-0.7	25.7
COC(=O)[C@H]1[C@H](CO)[C@H]2Cn3c(ccc(-c4ccccc4F)c3=O)[C@H]2N1C(=O)c1cnccn1	.	.	.	17.3
O=c1/c(=C/c2ccco2)sc2n1CN(c1ccccc1)CN=2	-6.8	48.3	1.2	0.4
O=C(Cn1cncn1)N/N=C/c1ccccc1O	0.3	2.0	-2.4	78.5*
COc1cc(NCCCC(C)N)c2ncccc2c1 (configuration not stated)	-3.8	18.0	.	67.0*
C[C@@H]1CCCCO[C@H](CN(C)Cc2ccc3c(c2)OCO3)[C@@H](C)CN([C@@H](C)CO)C(=O)c2cc(NC(=O)Nc3ccc(C(F)(F)F)cc3)ccc2O1	.	.	.	28.5
CC(C)NC(=O)N(C)C[C@H]1OCCCC[C@H](C)Oc2ccc(NC(=O)Nc3ccc(C(F)(F)F)cc3)cc2C(=O)N([C@H](C)CO)C[C@H]1C	.	.	.	10.1
CC(C)CC(C(=O)Oc1ccc2c3c(c(=O)oc2c1)CCC3)N1C(=O)c2ccccc2C1=O (configuration not stated)	-1.1	-3.4	.	47.2*
CCOC(=O)COc1coc(CN2CCN(c3ccc(F)cc3)CC2)cc1=O	40.9*	4.8	-0.8	-1.6
SMILES	CAL PDZ FP-1	Dyrk1A ADPGlo	CAL PDZ FP-2	ARNT-TACC3 inh
O=C(O)c1ccc(N=Nc2c(O)ccc3ncccc23)cc1	1.9	1.4	-1.3	61.9*
N#CC1=C(N)Oc2cc(N)ccc2C1c1ccsc1 (configuration not stated)	-1.7	-4.3	-2.5	-2.4
CCOC(=O)C1(C)Oc2ccccc2C(C(=O)OC)=C1C(=O)OC (configuration not stated)	+	2.3	-0.6	0.6
COc1cccc(S(=O)(=O)N[C@H]2CC[C@@H](CC(=O)NCc3ccc(Cl)cc3)O[C@H]2CO)c1	.	.	.	35.8*
O=C(CSCc1ccc(Cl)cc1)Nc1ccc(O)cc1C(=O)O	3.5	0.1	-0.4	46.5*
C[C@H](CO)N1C[C@H](C)[C@H](CN(C)C(=O)C2CCCCC2)OCCCC[C@H](C)Oc2ccc(NC(=O)C3CCCCC3)cc2C1=O	.	.	.	-13.9
O=C(Cc1cccnc1)N1[C@H](CO)[C@H]2c3ccccc3NC[C@H]21	.	.	.	2.9
CCCC(=O)Nc1ccc2c(c1)OC[C@H](C)N(C(=O)c1cnccn1)C[C@@H](C)[C@H](OC)CN(C)C2=O	.	.	.	-0.4
COC(=O)[C@H](Cc1ccccc1)NC(=O)NC(C)CCc1ccccc1 (some centres not stated)	42.0*	0.5	.	3.9
COc1ccc(C(=O)NNC(=S)NC(=O)c2ccc(OC)cc2)cc1	9.9	.	-0.9	-0.3
COc1cc(/C=N/Nc2ccccn2)cc(OC)c1O	-4.7	3.4	-2.1	66.5*
C[C@@H]1CN([C@@H](C)CO)C(=O)c2cc(NC(=O)Nc3cccc4ccccc34)ccc2O[C@@H]1CN(C)C(=O)Nc1ccc(C(F)(F)F)cc1	.	.	.	-1.3
CCCNC(=O)N[C@@H]1C=C[C@@H](CC(=O)NCCc2ccccc2)O[C@H]1CO	.	.	.	-6.5
CO[C@H]1CN(C)C(=O)c2ccc(NC(=O)C3CC3)cc2OC[C@H](C)N(C(=O)CN2CCOCC2)C[C@H]1C	.	.	.	-3.7
CCCNC(=O)N[C@H]1CC[C@@H](CC(=O)NC2CCCCC2)O[C@H]1CO	.	.	.	-12.3
O=C(COC(=O)c1ccc(O)cc1O)Nc1ccc2ccccc2c1	4.2	.	-0.4	1.4
COc1ccc(S(=O)(=O)Nc2ccc3c(c2)CC(=O)N([C@H](C)CO)C[C@@H](C)[C@H](CN(C)S(C)(=O)=O)O3)cc1	.	.	.	-4.4
CC(=O)Nc1ccc2c(c1)C(=O)N(C)[C@H]1CC[C@@H](CC(=O)NCc3ccccc3Cl)O[C@H]1CO2	.	.	.	21.9
CN1CC(c2ccccc2)Oc2ccccc2C1=S (configuration not stated)	66.6*	4.1	-0.1	4.9
